Laboratory results from ChEMBL document CHEMBL3132745, “Synthesis and Antimicrobial Activities of His(2-aryl)-Arg and Trp-His(2-aryl) Classes of Dipeptidomimetics” (Medchemcomm, 2014).
Values after ≈ are worked out from the molar mass of the structure shown. Active and inactive are the calls of the source. How the calls were made is not given here. Residues, ends and D or L forms follow the SMILES beside them. *: point of attachment. Boc = CC(C)(C)OC(=O)*; NHBn = c1ccc(CN*)cc1

What was measured:
[1] = tested on: Nakaseomyces glabratus; test: Antifungal activity against Candida glabrata assessed as growth inhibition; assay type: functional, organism-based
[2] = tested on: Escherichia coli; test: Antibacterial activity against Escherichia coli ATCC 35218 assessed as growth inhibition after 16-20 hrs by CLSI method; assay type: functional, organism-based
[3] = tested on: Cryptococcus neoformans; test: Antifungal activity against Cryptococcus neoformans ATCC 90113 assessed as growth inhibition after 70-74 hrs by CLSI method; assay type: functional, organism-based
[4] = tested on: SK-MEL; test: Cytotoxicity against human SK-MEL cells assessed as cell viability after 48 hrs by neutral red uptake assay; assay type: cell-based
In short: (§1)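 Neutral red uptake assay on human cancer lines (SK-MEL, KB, BT-549, SK-OV-3) and noncancerous mammalian cells (VERO, LLC-PK1). Highest tested concentration was 10 µg/mL.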

[5] = tested on: Pichia kudriavzevii; test: Antifungal activity against Candida krusei assessed as growth inhibition; assay type: functional, organism-based
[6] = tested on: Vero; test: Cytotoxicity against african green monkey Vero cells assessed as cell viability after 48 hrs by neutral red uptake assay; assay type: cell-based; settings: chlorocebus sabaeus; in short: as §1
[7] = tested on: LLC-PK1; test: Cytotoxicity against pig LLC-PK1 cells assessed as cell viability after 48 hrs by neutral red uptake assay; assay type: cell-based, Sus scrofa; settings: llc-pk1, 48 h; in short: as §1
[8] = tested on: KB; test: Cytotoxicity against human KB cells assessed as cell viability after 48 hrs by neutral red uptake assay; assay type: cell-based; in short: as §1
[9] = tested on: Candida albicans; test: Antifungal activity against Candida albicans assessed as growth inhibition; assay type: functional, organism-based
[10] = tested on: Aspergillus fumigatus; test: Antifungal activity against Aspergillus fumigatus assessed as growth inhibition; assay type: functional, organism-based
[11] = tested on: BT-549; test: Cytotoxicity against human BT549 cells assessed as cell viability after 48 hrs by neutral red uptake assay; assay type: cell-based; settings: bt-549, 48 h; in short: as §1
[12] = tested on: SK-OV-3; test: Cytotoxicity against human SKOV3 cells assessed as cell viability after 48 hrs by neutral red uptake assay; assay type: cell-based; settings: sk-ov-3, 48 h; in short: as §1
[13] = Cryptococcus neoformans, ATCC 90113, read-out: IC50

SMILES | growth inhibition (GI) [1] | growth inhibition (GI) [2] | MFC [3] | MIC [3] | IC50 [3, 13] [µg/mL] | Activity [4] [µg/mL] | growth inhibition (GI) [5] | Activity [6] [µg/mL] | Activity [7] [µg/mL] | Activity [8] [µg/mL] | growth inhibition (GI) [9] | growth inhibition (GI) [10] | Activity [11] [µg/mL] | Activity [12] [µg/mL] | IC50 [3]
COC(=O)[C@H](CCCNC(=N)N)NC(=O)[C@H](Cc1c[nH]c(-c2ccc(C)cc2)n1)NC(=O)OC(C)(C)C | inactive | inactive | inactive | inactive | 16.9 (≈ 32.9 µM) | > 10 | inactive | > 10 | > 10 | > 10 | inactive | inactive | > 10 | > 10 | –
CC(C)(C)OC(=O)N[C@@H](Cc1c[nH]c2ccccc12)C(=O)N[C@@H](Cc1c[nH]c(-c2cccc3ccccc23)n1)C(=O)NCc1ccccc1 | inactive | inactive | inactive | inactive | – | > 10 | inactive | > 10 | > 10 | > 10 | inactive | inactive | > 10 | > 10 | Not Active
COC(=O)[C@H](CCCNC(=N)N)NC(=O)[C@H](Cc1c[nH]c(-c2ccc(OC)cc2)n1)NC(=O)OC(C)(C)C | inactive | inactive | inactive | inactive | – | > 10 | inactive | > 10 | > 10 | > 10 | inactive | inactive | > 10 | > 10 | Not Active
COC(=O)[C@H](Cc1c[nH]c(-c2ccc(C(C)(C)C)cc2)n1)NC(=O)[C@@H](N)Cc1c[nH]c2ccccc12 | inactive | inactive | inactive | inactive | 18.8 (≈ 38.6 µM) | > 10 | inactive | > 10 | > 10 | > 10 | inactive | inactive | > 10 | > 10 | –
COc1ccc(-c2nc(C[C@H](N)C(=O)N[C@@H](CCCNC(=N)N)C(=O)NCc3ccccc3)c[nH]2)cc1 | inactive | inactive | inactive | inactive | – | > 10 | inactive | > 10 | > 10 | > 10 | inactive | inactive | > 10 | > 10 | Not Active
COC(=O)[C@H](CCCNC(=N)N)NC(=O)[C@@H](N)Cc1c[nH]cn1 (H-His-Arg-OMe) | inactive | inactive | inactive | inactive | – | > 10 | inactive | > 10 | > 10 | > 10 | inactive | inactive | > 10 | > 10 | Not Active
CC(C)(C)OC(=O)N[C@@H](Cc1c[nH]c2ccccc12)C(=O)N[C@@H](Cc1c[nH]cn1)C(=O)NCc1ccccc1 (Boc-Trp-His-NHBn) | inactive | inactive | inactive | inactive | – | > 10 | inactive | > 10 | > 10 | > 10 | inactive | inactive | > 10 | > 10 | Not Active
COC(=O)[C@H](Cc1c[nH]cn1)NC(=O)[C@@H](N)Cc1c[nH]c2ccccc12 (H-Trp-His-OMe) | inactive | inactive | inactive | inactive | – | > 10 | inactive | > 10 | > 10 | > 10 | inactive | inactive | > 10 | > 10 | Not Active
COC(=O)[C@H](Cc1c[nH]c(-c2cccc3ccccc23)n1)NC(=O)[C@@H](N)Cc1c[nH]c2ccccc12 | inactive | inactive | inactive | inactive | 17.3 (≈ 35.9 µM) | > 10 | inactive | > 10 | > 10 | > 10 | inactive | inactive | > 10 | > 10 | –
COC(=O)[C@H](Cc1c[nH]c(-c2ccccc2)n1)NC(=O)[C@H](Cc1c[nH]c2ccccc12)NC(=O)OC(C)(C)C | inactive | inactive | inactive | inactive | – | > 10 | inactive | > 10 | > 10 | > 10 | inactive | inactive | > 10 | > 10 | Not Active
COC(=O)[C@H](Cc1c[nH]cn1)NC(=O)[C@H](Cc1c[nH]c2ccccc12)NC(=O)OC(C)(C)C (Boc-Trp-His-OMe) | inactive | inactive | inactive | inactive | – | > 10 | inactive | > 10 | > 10 | > 10 | inactive | inactive | > 10 | > 10 | Not Active
Cc1ccc(-c2nc(C[C@H](NC(=O)[C@H](Cc3c[nH]c4ccccc34)NC(=O)OC(C)(C)C)C(=O)NCc3ccccc3)c[nH]2)cc1 | inactive | inactive | inactive | inactive | – | > 10 | inactive | > 10 | > 10 | > 10 | inactive | inactive | > 10 | > 10 | Not Active
COC(=O)[C@H](CCCNC(=N)N)NC(=O)[C@H](Cc1c[nH]cn1)NC(=O)OC(C)(C)C (Boc-His-Arg-OMe) | inactive | inactive | inactive | inactive | – | > 10 | inactive | > 10 | > 10 | > 10 | inactive | inactive | > 10 | > 10 | Not Active
COC(=O)[C@H](CCCNC(=N)N)NC(=O)[C@H](Cc1c[nH]c(-c2ccccc2)n1)NC(=O)OC(C)(C)C | inactive | inactive | inactive | inactive | 16.6 (≈ 33.1 µM) | > 10 | inactive | > 10 | > 10 | > 10 | inactive | inactive | > 10 | > 10 | –
COC(=O)[C@H](Cc1c[nH]c(-c2ccc(OC)cc2)n1)NC(=O)[C@@H](N)Cc1c[nH]c2ccccc12 | inactive | inactive | inactive | inactive | – | > 10 | inactive | > 10 | > 10 | > 10 | inactive | inactive | > 10 | > 10 | Not Active
